# HCV NS3 hel inh: blocks Hepatitis C virus NS3 helicase unwinding; NS3 helicase DNA unwinding, Cy5 molecular beacon fluorescence; hit rate 0.56% among 290,000; inhibition, % at 10.9 µM; AID 1800;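 active means inhibition above the mean of all tested compounds plus 3 SD, set per campaign, cut at about 35% in these data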;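 further: 0% = DMSO wells and 100% = thioflavine S control wells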
#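 Compound dosing – single dose, 10.9 µM nominal final, DMSO 0.8% final · System – NS3 helicase fragment of HCV · Buffer or medium – MOPS pH 6.5, MgCl2, DTT, Tween20, BSA · Signal – Cy5 beacon fluorescence read at start and 1 h · Also added – annealed dual-labelled DNA beacon duplex, ATP-started · Schedule – 1 h at 25 °C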
# UPR XBP1 act: activators of adaptive arm of unfolded protein response (XBP1). CHO-XBP1 luciferase reporter, IRE1-XBP1 UPR activation, luminescence; percent of tunicamycin response, DMSO as zero. hit rate 0.33% among 330,000. activation, % at 20 µM;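 active means versus positive control, 20 µM dose yields 30% or more activation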;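 further: 100% = tunicamycin at 10 µg/mL and 0% = DMSO only wells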
#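 assay system = CHO-XBP1 luciferase reporter cells | amount = 1000 cells/well | buffer or medium = F12 plus 10% FBS | compound dosing = single point, 20 µM final compound, 1% DMSO | incubation = 16-18 h cell attachment at 37 °C, then 6 h compound exposure | detection = Steady-Glo luminescence read | controls = tunicamycin 10 µg/mL and vehicle-only wells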
# CHOP inhibitor: CHOP inhibition in unfolded protein response; CHO-K1 CHOP-promoter luciferase, tunicamycin-induced, 15-18 h; hit rate 3.8% among 220,000; inhibition, % at 10 µM;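 active means compounds that reduced the stress-induced luciferase reporter signal by more than about 70% of percent inhibition, limit read from the data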;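 further: 0% = tunicamycin plus vehicle and 100% = wells without tunicamycin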
# p97 inhibitor: inhibitors of human p97 ATPase | AID 1481 | hit rate 0.42% among 220,000 | recombinant p97 ATPase, Kinase-Glo ATP luminescence, 3 h | inhibition, % at 8 µM; in the data active means inhibition above about 15%;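 further: 0% = DMSO vehicle and 100% = wells lacking enzyme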
# Target sequence (P55072 whole entry, looked up): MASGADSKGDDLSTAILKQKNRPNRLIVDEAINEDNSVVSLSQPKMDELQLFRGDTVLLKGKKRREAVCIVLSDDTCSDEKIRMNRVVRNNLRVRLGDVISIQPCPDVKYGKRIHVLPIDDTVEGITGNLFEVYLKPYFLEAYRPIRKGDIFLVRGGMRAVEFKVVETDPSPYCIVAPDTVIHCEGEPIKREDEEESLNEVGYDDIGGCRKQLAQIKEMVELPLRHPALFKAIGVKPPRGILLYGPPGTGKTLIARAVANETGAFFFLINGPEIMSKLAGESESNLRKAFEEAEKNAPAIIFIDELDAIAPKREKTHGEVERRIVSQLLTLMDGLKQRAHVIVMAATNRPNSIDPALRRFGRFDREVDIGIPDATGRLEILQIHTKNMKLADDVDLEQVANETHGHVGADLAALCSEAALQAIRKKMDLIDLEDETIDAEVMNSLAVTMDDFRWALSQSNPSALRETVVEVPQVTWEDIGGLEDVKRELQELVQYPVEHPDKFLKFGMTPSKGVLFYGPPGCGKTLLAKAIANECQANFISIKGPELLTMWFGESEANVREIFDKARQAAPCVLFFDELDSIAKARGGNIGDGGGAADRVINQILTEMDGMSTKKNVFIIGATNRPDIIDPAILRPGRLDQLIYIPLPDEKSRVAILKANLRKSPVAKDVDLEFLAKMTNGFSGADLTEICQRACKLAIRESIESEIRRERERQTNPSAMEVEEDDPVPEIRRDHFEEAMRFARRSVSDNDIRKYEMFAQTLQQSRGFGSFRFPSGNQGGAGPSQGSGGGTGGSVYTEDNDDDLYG
# CHOP UPR activ: activators of apoptotic arm of unfolded protein response (CHOP); CHO-CHOP luciferase reporter, UPR activation, luminescence; percent of tunicamycin response over DMSO baseline; activation, % at 10 µM; hit rate 0.34% among 330,000; AID 449763;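 active means at 10 µM dose, activation of 40% or more, normalized to positive control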;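 further: 100% = tunicamycin at 10 µg/mL and 0% = DMSO alone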
#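 Evaluation: % reporter activation, DMSO baseline versus tunicamycin full activation; System: CHO-CHOP luciferase reporter cell line; Input: 500 cells/well; Incubation: 6 h compound treatment, 37 °C; Measured by: Steady-Glo luciferase luminescence; Dosing: one dose, 10 µM in 0.5% DMSO; Buffer or medium: F12 medium, 10% FBS; Benchmarks: positive tunicamycin 10 µg/mL, negative DMSO alone.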
# M18AAP inhibitor: blocks P. falciparum M18 aspartyl aminopeptidase | recombinant PfM18AAP, H-Glu-NHMec fluorogenic cleavage | inhibition, % at 7.35 µM | hit rate 1.2% among 290,000;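 active means inhibition above the campaign mean inhibition over all tested compounds plus 3 SD, cut at about 28% in these data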;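 further: 0% = plate median of test compound wells and 100% = 2 mM ZnCl2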
# * hit, by the source's call; x = no result given; ! = a repeat was not active. A selection: hits, their analogues and other compounds. The true share with any hit is near 4.5%.
SMILES,HCV NS3 hel inh,UPR XBP1 act,CHOP inhibitor,p97 inhibitor,CHOP UPR activ,M18AAP inhibitor
COc1ccccc1C1CC(c2cccs2)=Nc2ccccc2S1 (stereo unspecified),19,3,84*,-3,2,12
Cc1nc(N/N=C/c2ccccn2)sc1C,9,x,86*,-47,x,15
Cc1csc(=O)n1CC(=O)OCC(=O)Nc1ccc(Cl)cc1F,x,0,x,x,1,x
CCN(CC)c1nc(C)c2c(c1C#N)CC(C)(C)OC2,-4,-5,74*,-2,1,-2
CCOc1ccccc1CN1CCNC(=O)C1CC(=O)NCc1ccccn1 (stereo unspecified),-7,-2,x,x,0,-3
Cc1csc(=O)n1CCC(=O)OCC(=O)Nc1cccc(C#N)c1,x,-1,x,x,2,x
COc1ccc(N2CCN(C(c3cccc(OC)c3OC)c3nnnn3C3CCCC3)CC2)cc1 (stereo unspecified),-7,2,74*,-4,1,-4
O=C(COC(=O)C1CC2C=CC1C2)Nc1ccc([N+](=O)[O-])cc1 (stereo unspecified),x,2,x,x,3,x
O=C(Nc1cccc2cccnc12)c1ccc(Br)o1,-13,1,77*,-3,1,8
O=C(Cc1c(Cl)cccc1Cl)NCCc1ccc(Cl)cc1,-8,-3,75*,3,2,-2
CCCCN(C(C)=O)C1CC(=O)N(c2ccc(OCCC)cc2)C1=O (stereo unspecified),-10,-2,26,1,-2,0
Cc1cccc(/C=C2\CCC(=C3SCCCS3)C2=O)c1,10,-12,78*,1,-8,0
Cn1c(C(=O)c2ccncc2)cc2ccccc21,-1,-2,18,5,0,-1
O=C1CC(c2ccco2)CC(O)=C1C=Nc1ccc(Br)cc1 (stereo unspecified),18,22,87*,6,24,20
Cc1cc(N2C3CCC2CC(O)(c2ccc(F)cc2)C3)nc(-c2ccccc2)n1 (stereo unspecified),-15,-1,72*,5,1,3
CN(C)C1=NCCN1CCc1ccccc1,x,-2,x,x,1,x
O=C(NNC(=O)c1cc(-c2ccc(Cl)cc2Cl)nc2ccccc12)Nc1ccccc1,1,5,96*,5,3,-3
COc1cc(C2OCC3C(c4ccc(OC5OC(CO)C(O)C(O)C5O)c(OC)c4)OCC23)ccc1O (stereo unspecified),19,-1,6,4,-1,41*
CCCCOC(=O)/C=C\C(=O)OCCCC,x,-2,-16,x,3,x
COc1ccc(-n2[nH]c(C)cc2=O)cc1,-4,-1,17,28*,-5,-6
Cc1onc(-c2ccccc2Cl)c1C(=O)N1CCCC1,-5,-5,x,x,1,3
O=c1[nH]c2ccc(Br)cc2c(-c2ccccc2)c1N1CCOCC1,-4,-1,77*,0,2,-2
CCOc1cc2[nH]c(=S)n(CCCC(=O)NCc3ccco3)c(=O)c2cc1OCC,-7,-2,82*,0,2,17
COc1ccc(-c2ccc3c(c2)S(=O)(=O)c2cccc(C(=O)NCc4ccccc4Cl)c2C3=O)cc1OC,x,-3,x,x,-2,x
Cc1ccc(S(=O)(=O)N2CCN(C(=O)C(Cc3ccccc3)NC(=O)c3ccccc3)CC2)cc1 (stereo unspecified),x,-2,x,x,0,x
SMILES,HCV NS3 hel inh,UPR XBP1 act,CHOP inhibitor,p97 inhibitor,CHOP UPR activ,M18AAP inhibitor
CC1CCCCC12NC(=O)N(CC(=O)OCC(=O)NC(=O)c1ccccc1)C2=O (stereo unspecified),x,0,x,x,0,x
O=C(NC1CCCC1)C(c1cccnc1)N(Cc1ccccc1)C(=O)c1csnn1 (stereo unspecified),9,0,x,x,0,4
O=C(Nc1nnc(-c2cccs2)o1)c1cccc(F)c1,3,2,x,-2,2,14
CCc1nc(N[C@@H](Cc2c[nH]c3ccccc23)C(=O)O)c2oc3ccccc3c2n1,0,-6,-6,8,1,2
CC(C)(C)C1CCC(=NNc2ccc(S(N)(=O)=O)cc2[N+](=O)[O-])CC1 (stereo unspecified),-8,0,83*,3,3,11
CCCNC(=O)c1onc(CSc2ccc(F)cc2)c1C(=O)NCC1CC1,x,-1,x,x,-1,x
